Among the data in ChEMBL document CHEMBL3108700, “Designing anti-inflammatory drugs from parasitic worms: a synthetic small molecule analogue of the Acanthocheilonema viteae product ES-62 prevents development of collagen-induced arthritis” (J Med Chem, 2013) are inhibition values, retold here.

Experiment [1] deals with T1, Toll-like receptor 9 (Mus musculus) (UniProt Q9EQU3).
T1 sequence (whole entry): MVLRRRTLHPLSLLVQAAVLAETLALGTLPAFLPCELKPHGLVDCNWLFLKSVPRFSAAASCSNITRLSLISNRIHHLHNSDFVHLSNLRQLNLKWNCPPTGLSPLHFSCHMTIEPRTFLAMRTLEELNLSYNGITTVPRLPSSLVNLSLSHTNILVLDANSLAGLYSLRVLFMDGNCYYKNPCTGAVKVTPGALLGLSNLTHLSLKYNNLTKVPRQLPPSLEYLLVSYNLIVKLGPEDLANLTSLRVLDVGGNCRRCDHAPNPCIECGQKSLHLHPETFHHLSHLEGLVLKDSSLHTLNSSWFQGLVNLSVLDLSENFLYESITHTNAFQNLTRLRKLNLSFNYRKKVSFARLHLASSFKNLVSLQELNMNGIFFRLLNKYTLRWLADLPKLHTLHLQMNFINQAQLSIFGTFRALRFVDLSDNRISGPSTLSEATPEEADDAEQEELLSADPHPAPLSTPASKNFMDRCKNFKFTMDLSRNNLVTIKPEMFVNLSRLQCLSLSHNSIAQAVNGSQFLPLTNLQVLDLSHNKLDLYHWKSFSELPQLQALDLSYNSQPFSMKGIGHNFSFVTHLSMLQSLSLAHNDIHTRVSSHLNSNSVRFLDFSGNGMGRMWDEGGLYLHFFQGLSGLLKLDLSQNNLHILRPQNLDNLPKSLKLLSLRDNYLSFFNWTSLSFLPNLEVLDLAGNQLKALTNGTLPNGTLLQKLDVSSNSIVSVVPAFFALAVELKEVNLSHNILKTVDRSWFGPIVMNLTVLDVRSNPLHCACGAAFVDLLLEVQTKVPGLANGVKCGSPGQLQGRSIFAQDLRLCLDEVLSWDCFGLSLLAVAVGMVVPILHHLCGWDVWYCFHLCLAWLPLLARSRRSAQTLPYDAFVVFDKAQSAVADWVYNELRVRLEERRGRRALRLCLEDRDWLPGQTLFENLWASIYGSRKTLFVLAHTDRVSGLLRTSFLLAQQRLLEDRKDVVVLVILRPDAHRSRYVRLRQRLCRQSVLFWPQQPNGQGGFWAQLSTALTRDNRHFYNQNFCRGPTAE
As to the kind of experiment: Inhibition of TLR9 in BALB/c mouse BMDM assessed as downregulation of CpG-stimulated IL-6 level at 5 ug/ml preincubated for 18 hrs followed by CpG challenge measured after 24 hrs by ELISA relative to control. The gist of the method: (§1)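 BALB/c male bone marrow macrophages were differentiated 7 days with L929 supernatant (≥99% CD11b+/F4/80+). Cells were plated at 2 × 10^5/well in triplicate, rested overnight, and given compounds at 5 μg/mL for 18 h. They were then stimulated with 100 ng/mL S. minnesota LPS, 10 ng/mL Pam3CSK4 (BLP) or 0.01 μM CpG for 24 h. Supernatant IL-12p40 and IL-6 were measured by ELISA (sensitivity 16 pg/mL).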
Background: In an ELISA, binding on a coated surface is turned into a signal by an enzyme label.

Experiment [2] deals with T1, Toll-like receptor 9 (Mus musculus). Briefly: Inhibition of TLR9 in BALB/c mouse BMDM assessed as downregulation of CpG-stimulated IL-12p40 level at 5 ug/ml preincubated for 18 hrs followed by CpG challenge measured after 24 hrs by ELISA relative to control. The gist of the method: as §1
The target of experiment [3] is T2, TLR2/TLR6 (Mus musculus) (UniProt Q9QUN7+Q9EPW9). Briefly: Inhibition of TLR2/6 in BALB/c mouse BMDM assessed as downregulation of BLP-stimulated IL-6 level at 5 ug/ml preincubated for 18 hrs followed by BLP challenge measured after 24 hrs by ELISA relative to control. The experiment is classed as protein-complex assay. The gist of the method:
as §1

For experiment [4], the target named is T2, TLR2/TLR6 (Mus musculus). Briefly: Inhibition of TLR2/6 in BALB/c mouse BMDM assessed as downregulation of BLP-stimulated IL-12p40 level at 5 ug/ml preincubated for 18 hrs followed by BLP challenge measured after 24 hrs by ELISA relative to control. The experiment is classed as protein-complex assay. Put shortly: as §1
Experiment [5] concerns the target T3, Toll-like receptor 4 (Mus musculus) (UniProt Q9QUK6).
T3 sequence (whole entry): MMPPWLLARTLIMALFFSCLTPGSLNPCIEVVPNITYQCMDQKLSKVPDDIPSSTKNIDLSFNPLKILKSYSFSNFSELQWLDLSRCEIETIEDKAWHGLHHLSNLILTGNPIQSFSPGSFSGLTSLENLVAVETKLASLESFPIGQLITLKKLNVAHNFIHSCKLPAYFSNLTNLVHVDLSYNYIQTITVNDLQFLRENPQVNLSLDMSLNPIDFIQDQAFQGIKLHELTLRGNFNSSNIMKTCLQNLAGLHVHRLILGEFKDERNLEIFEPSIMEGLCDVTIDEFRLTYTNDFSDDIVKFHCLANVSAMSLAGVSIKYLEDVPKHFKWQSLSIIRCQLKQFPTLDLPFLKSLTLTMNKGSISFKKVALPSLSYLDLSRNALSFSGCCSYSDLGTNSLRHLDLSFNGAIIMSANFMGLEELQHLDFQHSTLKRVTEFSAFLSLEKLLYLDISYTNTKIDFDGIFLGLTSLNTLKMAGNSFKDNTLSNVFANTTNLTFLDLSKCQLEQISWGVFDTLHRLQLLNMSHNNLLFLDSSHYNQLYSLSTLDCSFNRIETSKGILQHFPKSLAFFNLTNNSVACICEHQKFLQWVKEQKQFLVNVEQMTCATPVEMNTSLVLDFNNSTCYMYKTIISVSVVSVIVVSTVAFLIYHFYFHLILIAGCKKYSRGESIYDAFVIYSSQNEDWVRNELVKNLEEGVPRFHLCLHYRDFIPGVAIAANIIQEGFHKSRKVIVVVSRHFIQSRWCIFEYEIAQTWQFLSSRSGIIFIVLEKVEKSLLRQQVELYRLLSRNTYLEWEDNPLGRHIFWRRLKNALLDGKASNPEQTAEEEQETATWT
As to the kind of experiment: Inhibition of TLR4 in BALB/c mouse BMDM assessed as downregulation of LPS-stimulated IL-6 level at 5 ug/ml preincubated for 18 hrs followed by LPS challenge measured after 24 hrs by ELISA relative to control. The gist of the method:
as §1

The target of experiment [6] is T3, Toll-like receptor 4 (Mus musculus). As to the kind of experiment: Inhibition of TLR4 in BALB/c mouse BMDM assessed as downregulation of LPS-stimulated IL-12p40 level at 5 ug/ml preincubated for 18 hrs followed by LPS challenge measured after 24 hrs by ELISA relative to control. Put shortly:
as §1

Calls of active or inactive are those of the source. The rule behind the calls is not given here.

As for `O=S(=O)(CCN1CCCC1)NCc1ccccc1`, the inhibition result in experiment [1], in experiment [2], in experiment [3], in experiment [4], in experiment [5] and in experiment [6] was “inactive” each time.
Consider `C[N+]1(CCS(=O)(=O)Cc2ccc(Br)cc2)CCCC1`, for which the inhibition entry in experiment [1], in experiment [2] and in experiment [3] was “inactive” in each case. Also, the inhibition entry in experiment [4], in experiment [5] and in experiment [6] was “Active” in each case.
As for `O=S(=O)(Cc1ccccc1)NCCN1CCOCC1`, the inhibition entry in experiment [1], in experiment [2], in experiment [3], in experiment [4], in experiment [5] and in experiment [6] was “inactive” in each case.
With `C[N+](C)(C)CCCS(=O)(=O)Cc1ccc(Br)cc1`, the inhibition entry in experiment [1], in experiment [2], in experiment [4] and in experiment [6] was “inactive” in each case. Also, the inhibition entry in experiment [3] and in experiment [5] was “Active” throughout.
Take `O=S(=O)(CCN1CCOCC1)Cc1cccc(F)c1`: the inhibition result in experiment [1], in experiment [2], in experiment [3], in experiment [4], in experiment [5] and in experiment [6] was “inactive” each time.
Consider `O=S(=O)(CCN1CCCC1)NCc1ccc(Br)cc1`, for which the inhibition result in experiment [1], in experiment [2], in experiment [3], in experiment [4], in experiment [5] and in experiment [6] was “inactive” throughout.
Regarding `CN(C)CCN(C)CCS(=O)(=O)Cc1ccc(F)cc1`, the inhibition result in experiment [1], in experiment [2], in experiment [3], in experiment [5] and in experiment [6] was “inactive” throughout. Moreover, the inhibition result in experiment [4] was “Active”.
Take `COc1ccc2c(CS(=O)(=O)NCCN(C)C)cc(=O)oc2c1`: the inhibition entry in experiment [1], in experiment [2], in experiment [3] and in experiment [5] was “inactive” throughout. For the same compound, the inhibition result in experiment [4] and in experiment [6] was “Active” throughout.
Consider `O=[N+]([O-])c1ccc(CNS(=O)(=O)CCN2CCCC2)cc1`, for which the inhibition entry in experiment [1], in experiment [2], in experiment [3], in experiment [4], in experiment [5] and in experiment [6] was “inactive” throughout.
On to `O=S(=O)(CCN1CCSCC1)c1ccccc1`, for which the inhibition result in experiment [1], in experiment [2], in experiment [3] and in experiment [4] was “inactive” each time. The inhibition entry in experiment [5] and in experiment [6] was “Active” each time.
`O=S(=O)(CCN1CCOCC1)NCc1ccc(Br)cc1`: the inhibition entry in experiment [1], in experiment [2], in experiment [3], in experiment [4], in experiment [5] and in experiment [6] was “inactive” in each case.
With `O=S(=O)(CCCN1CCOCC1)Cc1ccc(Br)cc1`, the inhibition entry in experiment [1], in experiment [2], in experiment [4], in experiment [5] and in experiment [6] was “inactive” each time. Moreover, the inhibition entry in experiment [3] is “Active”.
Consider `O=S(=O)(Cc1ccc(F)cc1)NCCN1CCOCC1`, for which the inhibition result in experiment [1], in experiment [2], in experiment [3], in experiment [4], in experiment [5] and in experiment [6] was “inactive” throughout.
In the case of `O=S(=O)(CCN1CCOCC1)c1ccccc1`, the inhibition entry in experiment [1], in experiment [2], in experiment [3], in experiment [5] and in experiment [6] was “inactive” in each case. In addition, the inhibition entry in experiment [4] is “Active”.
As to `Cc1ccc(CS(=O)(=O)NCCN(C)C)cc1`, the inhibition result in experiment [1], in experiment [2], in experiment [3], in experiment [4], in experiment [5] and in experiment [6] was “inactive” throughout.
For `C[N+]1(CCCS(=O)(=O)Cc2ccc(Br)cc2)CCCC1`, the inhibition entry in experiment [1], in experiment [2], in experiment [3], in experiment [4], in experiment [5] and in experiment [6] was “inactive” each time.
Turning to `CN(C)CCNS(=O)(=O)Cc1ccc(/C=C/c2ccccc2)cc1`, the inhibition entry in experiment [1], in experiment [2], in experiment [3], in experiment [5] and in experiment [6] was “inactive” throughout. In addition, the inhibition entry in experiment [4] was “Active”.
Regarding `CC[C@@H](C)NCCS(=O)(=O)Cc1ccc(Br)cc1`, the inhibition entry in experiment [1], in experiment [2], in experiment [3], in experiment [4], in experiment [5] and in experiment [6] was “inactive” each time.
